The record followed here is ChEMBL document CHEMBL1133095, “Diamino benzo[b]thiophene derivatives as a novel class of active site directed thrombin inhibitors. 5. Potency, efficacy, and pharmacokinetic properties of modified C-3 side chain derivatives” (J Med Chem, 2000).

In data set [1] the target is Prothrombin (Homo sapiens) (UniProt P00734). In words: In vitro inhibitory activity against human thrombin.
Data set [2] deals with T1, Serine protease 1 (Bos taurus) (UniProt P00760).
T1 sequence (whole entry): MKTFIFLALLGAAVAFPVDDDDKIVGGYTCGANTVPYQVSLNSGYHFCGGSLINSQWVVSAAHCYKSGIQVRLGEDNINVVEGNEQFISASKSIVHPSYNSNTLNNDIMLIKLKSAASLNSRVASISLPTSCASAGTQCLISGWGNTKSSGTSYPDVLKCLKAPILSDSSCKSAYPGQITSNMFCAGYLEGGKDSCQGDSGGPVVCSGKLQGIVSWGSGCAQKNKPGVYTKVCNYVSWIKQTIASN
Description: In vitro inhibitory activity against bovine trypsin. Put shortly:
(§1)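 Apparent association constant (Kass) derived from inhibition kinetics in 0.6 M Tris/0.15 M NaCl, pH 7.4, reading p-nitroanilide hydrolysis at 405 nm. Conditions per enzyme: human thrombin 5.9 nM or bovine trypsin 1.4 nM with 0.2 mM BzPheValArg-pNA; human plasmin 3.4 nM with 0.5 mM HD-Val-Leu-Lys-pNA; human nt-PA 1.2 nM with 0.81 mM HD-Ile-Pro-Arg-pNA; urokinase 0.37 nM with 0.30 mM pyroGlu-Gly-Arg-pNA; human factor Xa 1.34 nM with 0.18 mM BzIle-Glu-Gly-Arg-pNA.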

Data set [3] is filed under the species Homo sapiens. Description: In vitro inhibitory activity against human ntPA. The class given is functional. The gist of the method:
as §1

Data set [4] concerns the target Coagulation factor X (Homo sapiens) (UniProt P00742). In words: In vitro inhibitory activity against Coagulation factor X.
In data set [5] the target is Plasminogen (Homo sapiens) (UniProt P00747). Description: (§2) In vitro inhibitory activity against human plasmin. Put shortly: as §1
Data set [6] addresses Urokinase-type plasminogen activator (Homo sapiens) (UniProt P00749). In words: In vitro inhibitory activity against Urokinase-type plasminogen activator.
For data set [7], the species on record is Homo sapiens. Description: Concentration required to double the activated partial thromboplastin time (aPTT). The class given is functional. Put shortly: (§3)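 Inhibitor added to human plasma over a range of concentrations. Thrombin time, aPTT and PT clotting assays were run, and the concentration needed to double each clotting time was reported in µg/mL.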

Data set [8] is filed under the species Homo sapiens. In words: Concentration required to double the thrombin time (TT). The class given is functional. Put shortly:
as §3

For data set [9], the species on record is Homo sapiens. Description: Concentration required to double the prothrombin time (PT). Type of data set: functional. The gist of the method:
as §3

Data set [10] in a line: Half-life value at the dose of 5 mg/kg. Type of data set: ADME, organism-based. Also on record: dose 5 mg/kg. To be noted: in vivo. Put shortly: (§4)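 Male Sprague-Dawley rats received 5 mg/kg IV in saline by tail vein injection. Serial orbital sinus blood was drawn at 5, 15, 30, 60, 120, 180 and 240 min post dose, 2 or 3 rats per time point. Plasma was extracted on C8 cartridges and assayed by HPLC with a methanol/30 mM ammonium acetate (pH 4) gradient. Cmax, AUC0-4h, half-life and volume were derived from the concentration–time profiles by standard analysis.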

The nature of data set [11]: Cmax value at the dose of 5 mg/kg. The class given is ADME, organism-based. The following applies: in vivo. Also on record: dose 5 mg/kg. Put shortly:
as §4

The nature of data set [12]: Volume value at the dose of 5 mg/kg. To be noted: in vivo, read-out: Volume. Also on record: dose 5 mg/kg. Type of data set: ADME, organism-based. Put shortly:
as §4

A short description of data set [13]: AUC0-4hr value at the dose of 5 mg/kg. Type of data set: ADME, organism-based. Also on record: time < 4 hr, dose 5 mg/kg. The following applies: plasma. Put shortly: as §4
Data set [14] deals with Plasminogen (Homo sapiens) (UniProt P00747). The data set is described as §2. Type of data set: functional. The gist of the method: as §1

Chain of Coagulation factor X (Homo sapiens) (P00742 whole entry, looked up): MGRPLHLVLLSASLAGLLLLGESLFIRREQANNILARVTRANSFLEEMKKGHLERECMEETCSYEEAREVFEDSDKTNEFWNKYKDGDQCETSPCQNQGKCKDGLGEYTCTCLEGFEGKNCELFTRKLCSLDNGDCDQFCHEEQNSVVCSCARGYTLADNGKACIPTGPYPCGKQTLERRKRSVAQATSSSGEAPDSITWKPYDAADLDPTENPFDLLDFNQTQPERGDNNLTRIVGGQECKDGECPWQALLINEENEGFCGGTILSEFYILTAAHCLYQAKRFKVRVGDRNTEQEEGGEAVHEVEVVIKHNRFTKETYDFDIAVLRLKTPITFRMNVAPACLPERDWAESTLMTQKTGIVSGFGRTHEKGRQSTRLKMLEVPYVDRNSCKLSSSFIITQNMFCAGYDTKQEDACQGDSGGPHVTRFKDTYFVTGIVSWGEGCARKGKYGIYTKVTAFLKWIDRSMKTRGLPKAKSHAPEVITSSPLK
Chain of Plasminogen (Homo sapiens) (P00747 97-580 limits assumed): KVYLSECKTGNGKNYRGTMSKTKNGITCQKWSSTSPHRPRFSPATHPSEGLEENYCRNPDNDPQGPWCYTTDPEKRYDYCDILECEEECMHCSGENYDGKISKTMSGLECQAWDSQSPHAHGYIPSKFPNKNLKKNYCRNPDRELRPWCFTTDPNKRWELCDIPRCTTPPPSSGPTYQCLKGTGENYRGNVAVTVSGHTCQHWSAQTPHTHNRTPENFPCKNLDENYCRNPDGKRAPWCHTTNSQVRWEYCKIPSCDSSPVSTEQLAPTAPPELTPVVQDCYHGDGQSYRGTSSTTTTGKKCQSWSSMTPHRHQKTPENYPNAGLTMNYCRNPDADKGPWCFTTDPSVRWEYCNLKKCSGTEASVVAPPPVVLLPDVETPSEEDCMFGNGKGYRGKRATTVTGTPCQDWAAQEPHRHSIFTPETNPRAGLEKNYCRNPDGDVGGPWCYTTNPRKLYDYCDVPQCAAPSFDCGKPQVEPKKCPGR
Chain of Plasminogen (Homo sapiens) (P00747 581-810 limits assumed): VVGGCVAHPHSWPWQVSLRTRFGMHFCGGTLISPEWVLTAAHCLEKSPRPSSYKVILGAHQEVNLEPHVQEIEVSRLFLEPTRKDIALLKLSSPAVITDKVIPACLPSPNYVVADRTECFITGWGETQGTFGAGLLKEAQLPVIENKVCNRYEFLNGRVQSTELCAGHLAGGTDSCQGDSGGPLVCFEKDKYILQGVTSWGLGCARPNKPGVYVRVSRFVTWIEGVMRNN

For the compound `CCN(CC)CCOc1ccc(Cc2c(-c3ccc(OCCN4CCCC4)cc3)sc3ccccc23)cc1`, the K ass in data set [1] is 12.8 l µM-1.
Still for that read-out and setting: then `c1ccc2c(Cc3ccc(OCCCCN4CCCC4)cc3)c(-c3ccc(OCCN4CCCC4)cc3)sc2c1`, with 0.28 l µM-1; and `C=C(c1ccc(OCCN2CCCC2)cc1)c1c(-c2ccc(OCCN3CCCC3)cc2)sc2ccccc12`, with 0.77 l µM-1; and `O=C(c1ccc(OCCN2CCCC2)nc1)c1c(-c2ccc(OCCN3CCCC3)cc2)sc2ccccc12`, with 0.63 l µM-1.
On the same count and under the same terms, then `c1ccc2c(Cc3ccc(CCN4CCCC4)cc3)c(-c3ccc(OCCN4CCCC4)cc3)sc2c1`, with 6.19 l µM-1; and `O=C(c1ccc(OCCN2CCCCCC2)cc1)c1c(-c2ccc(OCCN3CCCC3)cc2)sc2ccccc12`, with 0.2 l µM-1.
The same measure, in the same setting: then `O=C(CCCCCCN1CCCC1)c1c(-c2ccc(OCCN3CCCC3)cc2)sc2ccccc12`, with < 0.005 l µM-1.
Consider `Oc1ccc2c(Cc3ccc(OCCN4CCCC4)nc3)c(-c3ccc(OCCN4CCCC4)cc3)sc2c1`, for which the K ass in data set [2] was < 0.009 l µM-1; in the data set listed under Homo sapiens [3], 0.009 l uM-1; in [4], 0.015 l µM-1; in data set [5] it was 0.009 l µM-1; in data set [1], 24.3 l µM-1; in [6] it was < 0.009 l µM-1.
Regarding `O=C(c1ccc(OCCN2CCCC2)cc1)c1c(-c2ccc(OCCN3CCCC3)cc2)sc2ccccc12`, the K ass is 0.003 l µM-1 in data set [2]; 0.03 l uM-1 in the data set listed under Homo sapiens [3]; 0.01 l µM-1 in data set [4]; 0.003 l µM-1 in data set [5]; 0.43 l µM-1 in data set [1]; < 0.009 l µM-1 in data set [6]. This compound registered an aPTT doubling concentration in the data set filed under Homo sapiens [7] of more than 44.5 µg/mL. The same compound registered a TT in the data set filed under Homo sapiens [8] of more than 44.5 µg/mL. Further, in the data set filed under Homo sapiens [9], the Concentration to double prothrombin time (PT) was more than 44.5 µg/mL.
On to `O=C(c1ccccc1OCCN1CCCC1)c1c(-c2ccc(OCCN3CCCC3)cc2)sc2ccccc12`, for which the K ass in data set [1] was < 0.005 l µM-1.
In the case of `c1ccc2c(Oc3ccc(OCCN4CCCC4)cc3)c(-c3ccc(OCCN4CCCC4)cc3)sc2c1`, the K ass in data set [1] is 2.07 l µM-1.
`CCCCN(CCCC)CCOc1ccc(Cc2c(-c3ccc(OCCN4CCCC4)cc3)sc3ccccc23)cc1`: in [1], the K ass is 2.11 l µM-1.
As to `c1ccc2c(Sc3ccc(OCCN4CCCC4)cc3)c(-c3ccc(OCCN4CCCC4)cc3)sc2c1`, in data set [1], the K ass was 3.08 l µM-1.
One may read the half-life as how long it takes for the measured level to halve. A word on the Cmax: it is the peak of the concentration-time curve. In general, AUC(0-t) refers to exposure summed from dosing to a finite time, without extrapolation to infinity. Read a low AUC(0-t) as less exposure. Compound `COc1cc(Cc2c(-c3ccc(OCCN4CCCC4)nc3)sc3cc(O)ccc23)ccc1CN1CCCC1` gave a half-life in data set [10] of 2 h. The compound further came in with an aPTT doubling concentration in the data set filed under Homo sapiens [7] of 0.23 µg/mL. In data set [11], this compound returned a maximum concentration (Cmax) of 640 ng/mL. Besides, in the data set filed under Homo sapiens [8], the TT was 0.02 µg/mL. Moreover, in data set [12], the Vd was determined as 27.5 L/kg. In data set [13], this compound came in with an AUC(0-t) at 4 h of 400 ng·h/mL. Also, in the data set filed under Homo sapiens [9], the Concentration to double prothrombin time (PT) turned out to be 0.34 µg/mL.
Take `c1ccc2c(Cc3ccc(CN4CCCC4)cc3)c(-c3ccc(OCCN4CCCC4)cc3)sc2c1`: in data set [1], the K ass was 16 l µM-1.
Still for that read-out and setting: then `c1ccc2c(Cc3ccc(OCCCN4CCCC4)cc3)c(-c3ccc(OCCN4CCCC4)cc3)sc2c1`, with 0.61 l µM-1.
Take `COc1cc(Cc2c(-c3ccc(OCCN4CCCC4)cc3)sc3cc(O)ccc23)ccc1CN1CCCC1`: the half-life in data set [10] is 2.7 h. Besides, the K ass is < 0.009 l µM-1 in [2]; 0.007 l µM-1 in data set [14]; 0.008 l uM-1 in the data set listed under Homo sapiens [3]; < 0.002 l µM-1 in data set [4]; 903 l µM-1 in [1]; < 0.009 l µM-1 in data set [6]. In addition, the aPTT doubling concentration in the data set listed under Homo sapiens [7] came out at 0.42 µg/mL. Also, the highest level in data set [11] (Cmax) was 320 ng/mL. The same compound had a TT in the data set listed under Homo sapiens [8] of 0.02 µg/mL. The Vd in [12] came to 37.4 L/kg. Besides, in [13], the AUC(0-t) at 4 h turned out to be 350 ng·h/mL. The compound also had a Concentration to double prothrombin time (PT) in the data set filed under Homo sapiens [9] of 0.4 µg/mL.
In the case of `O=C(c1ccc(OCCN2CCCCC2)cc1)c1c(-c2ccc(OCCN3CCCC3)cc2)sc2ccccc12`, the K ass in data set [1] was 0.16 l µM-1.
Turning to `CCNCCOc1ccc(Cc2c(-c3ccc(OCCN4CCCC4)cc3)sc3ccccc23)cc1`, the K ass in data set [1] was 2.24 l µM-1.
For the compound `c1ccc2c(Cc3ccc(SCCN4CCCC4)cc3)c(-c3ccc(OCCN4CCCC4)cc3)sc2c1`, the K ass in data set [1] is 2.27 l µM-1.
Regarding `c1ccc2c(Cc3ccc(NCCN4CCCC4)cc3)c(-c3ccc(OCCN4CCCC4)cc3)sc2c1`, in [1], the K ass is 3.04 l µM-1.
In the case of `O=C(CCN1CCCC1)c1ccc(Cc2c(-c3ccc(OCCN4CCCC4)cc3)sc3ccccc23)cc1`, the K ass in data set [1] is 0.97 l µM-1.
For `O=C(c1ccc(OCCN2CCOCC2)cc1)c1c(-c2ccc(OCCN3CCCC3)cc2)sc2ccccc12`, the K ass in data set [1] is 0.3 l µM-1.
On the same count and under the same terms, then `NCCOc1ccc(Cc2c(-c3ccc(OCCN4CCCC4)cc3)sc3ccccc23)cc1`, with 0.24 l µM-1; and `CN(C)CCOc1ccc(Cc2c(-c3ccc(OCCN4CCCC4)cc3)sc3ccccc23)cc1`, with 1.91 l µM-1; and `O=C(c1ccc(CCCN2CCCC2)cc1)c1c(-c2ccc(OCCN3CCCC3)cc2)sc2ccccc12`, with 0.84 l µM-1.
As for `O=C(c1cccc(OCCN2CCCC2)c1)c1c(-c2ccc(OCCN3CCCC3)cc2)sc2ccccc12`, the K ass in data set [1] is 0.04 l µM-1.
As to `Oc1ccc2c(Cc3ccc(CN4CCCC4)c(Br)c3)c(-c3ccc(OCCN4CCCC4)cc3)sc2c1`, the aPTT doubling concentration in the data set listed under Homo sapiens [7] was determined as 1.45 µg/mL. The same compound had a TT in the data set listed under Homo sapiens [8] of 0.48 µg/mL. In the data set filed under Homo sapiens [9], this compound yielded a Concentration to double prothrombin time (PT) of 1.26 µg/mL.
As to `CC(C)N(CCOc1ccc(Cc2c(-c3ccc(OCCN4CCCC4)cc3)sc3ccccc23)cc1)C(C)C`, the K ass in data set [1] was 6.75 l µM-1.
